Calls of active or inactive are those of the source. The calls are words filed in the database; no cut-off is given here.

Data set [1] deals with T1, Voltage-gated inwardly rectifying potassium channel KCNH2 (Homo sapiens, UniProt Q12809). Description: Displacement of Tracer Red from human ERG expressed in cell membranes by fluorescence polarization assay. Put shortly: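 Competitive fluorescence polarization binding assay using membranes from cells stably expressing hERG, measuring displacement of a fluorescently tagged hERG ligand. Test compounds were run at concentrations up to 60 μM.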
(In general: Polarisation of emitted light reports the rotation of a fluorescent probe.)

Data set [2] deals with N+/K+ ATPase alpha-4/beta-1 (Rattus norvegicus, UniProt Q64541). Briefly: Inhibition of recombinant rat Na+/K+-ATPase alpha4/beta1 expressed in baculovirus infected insect Sf9 cell membranes using [gamma-32P]ATP as substrate preincubated for 10 mins followed by substrate addition measured after 30 mins in presence of Na+, K+ and Mg2+ by liquid scintillation counting. Put shortly:
(§1)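 Rat α/β1 isoforms were expressed in baculovirus-infected Sf9 cells (72 h, 27 °C), washed in 10 mM imidazole-HCl pH 7.5 with 1 mM EGTA, and homogenised. Homogenates were assayed in 120 mM NaCl, 30 mM KCl, 3 mM MgCl₂, 0.2 mM EGTA and 30 mM Tris-HCl pH 7.4. Reactions were started with 2 mM γ[³²P]-ATP (final) and run 30 min at 37 °C. Released ³²Pi was extracted as phosphomolybdate into isobutanol and scintillation counted. IC50 came from single-site dose–response fits.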

Data set [3] addresses Sodium/potassium-transporting ATPase subunit alpha-4 (Rattus norvegicus) (UniProt Q64541). Description: Inhibition of Na+/K+-ATPase alpha4 in Long Evans rat cauda epididymis sperm assessed as reduction in sperm beat cross frequency at 10^-12 to 10^-4 M after 1 hr by SYTO staining based microscopic method.
Data set [4] shares this target. Description: Inhibition of Na+/K+-ATPase alpha4 in Long Evans rat cauda epididymis sperm assessed as reduction in sperm motility at 10^-8 M preincubated for 1 hr followed by compound washout measured up to 2 hrs by SYTO staining based microscopic method. Put shortly: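 Rat cauda epididymal sperm in modified Tyrode's medium were treated with or without compound. Motility was measured by SYTO 21/CASA before and after three washes in modified Tyrode's medium, at times up to 2 h. Values are mean ± SEM of three determinations.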

Data set [5] has the same target. Briefly: Inhibition of Na+/K+-ATPase alpha4 in Long Evans rat cauda epididymis sperm assessed as reduction in sperm average path velocity at 10^-12 to 10^-4 M after 1 hr by SYTO staining based microscopic method.
For data set [6], the target named is Na+/K+ ATPase alpha-3/beta-1 (Rattus norvegicus, UniProt P06687+P07340). Description: Inhibition of recombinant rat Na+/K+-ATPase alpha3/beta1 expressed in baculovirus infected insect Sf9 cell membranes using [gamma-32P]ATP as substrate preincubated for 20 mins followed by substrate addition measured after 30 mins by liquid scintillation counting. Put shortly:
as §1

In data set [7] the target is Sodium/potassium-transporting ATPase subunit alpha-4 (Rattus norvegicus) (UniProt Q64541). Description: Inhibition of Na+/K+-ATPase alpha4 in Long Evans rat cauda epididymis sperm assessed as reduction in sperm straight line velocity at 10^-12 to 10^-4 M after 1 hr by SYTO staining based microscopic method.
The target is the same in data set [8]. Briefly: Inhibition of Na+/K+-ATPase alpha4 in Long Evans rat cauda epididymis sperm assessed as reduction in total sperm motility at 10^-12 to 10^-4 M after 1 hr by SYTO staining based microscopic method.
Data set [9] concerns the target Na+/K+ ATPase alpha-1/beta-1 (Rattus norvegicus, UniProt P06685+P07340). Description: Inhibition of recombinant rat Na+/K+-ATPase alpha1/beta1 expressed in baculovirus infected insect Sf9 cell membranes using [gamma-32P]ATP as substrate preincubated for 20 mins followed by substrate addition measured after 30 mins by liquid scintillation counting. Summed up: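 Rat α/β1 isoforms were expressed in baculovirus-infected Sf9 cells (72 h, 27 °C), washed in 10 mM imidazole-HCl pH 7.5 with 1 mM EGTA, and homogenised. Homogenates were assayed in 120 mM NaCl, 30 mM KCl, 3 mM MgCl₂, 0.2 mM EGTA and 30 mM Tris-HCl pH 7.4. Reactions were started with 2 mM γ[³²P]-ATP (final) and run 30 min at 37 °C. Released ³²Pi was extracted as phosphomolybdate into isobutanol and scintillation counted. Activity was taken as the 1 mM ouabain-sensitive fraction. IC50 came from single-site dose–response fits.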

In data set [10] the target is Sodium/potassium-transporting ATPase subunit alpha-4 (Rattus norvegicus) (UniProt Q64541). Briefly: Inhibition of Na+/K+-ATPase alpha4 in Long Evans rat cauda epididymis sperm assessed as reduction in sperm progressive motility at 10^-12 to 10^-4 M after 1 hr by SYTO staining based microscopic method.
Data set [11] addresses T1, Voltage-gated inwardly rectifying potassium channel KCNH2. Description: Displacement of Tracer Red from human ERG expressed in cell membranes up to 60 uM by fluorescence polarization assay. Put shortly: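 Competitive fluorescence polarization displacement of a fluorescently tagged hERG ligand used membranes from cells stably expressing hERG. Compounds were tested up to 60 μM.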

In data set [12] the target is Sodium/potassium-transporting ATPase subunit alpha-4 (Rattus norvegicus) (UniProt Q64541). Description: Inhibition of Na+/K+-ATPase alpha4 in Long Evans rat cauda epididymis sperm assessed as reduction in sperm average path linearity at 10^-12 to 10^-4 M after 1 hr by SYTO staining based microscopic method.
In data set [13] the target is Na+/K+ ATPase alpha-2/beta-1 (Rattus norvegicus, UniProt P06686+P07340). Description: Inhibition of recombinant rat Na+/K+-ATPase alpha2/beta1 expressed in baculovirus infected insect Sf9 cell membranes using [gamma-32P]ATP as substrate preincubated for 20 mins followed by substrate addition measured after 30 mins by liquid scintillation counting. Put shortly: as §1

A further data set has as its system MCF7. Briefly: Antiproliferative activity against human MCF7 cells up to 100 uM after 72 hrs by AlamarBlue assay. It is filed as cell-based. To be noted: mcf7, 72 h.
The target in data set [14] is Sodium/potassium-transporting ATPase subunit alpha-4 (Rattus norvegicus) (UniProt Q64541). Description: Inhibition of Na+/K+-ATPase alpha4 in Long Evans rat cauda epididymis sperm assessed as reduction in sperm curvilinear velocity at 10^-12 to 10^-4 M after 1 hr by SYTO staining based microscopic method.

T1 sequence (Q12809 whole entry): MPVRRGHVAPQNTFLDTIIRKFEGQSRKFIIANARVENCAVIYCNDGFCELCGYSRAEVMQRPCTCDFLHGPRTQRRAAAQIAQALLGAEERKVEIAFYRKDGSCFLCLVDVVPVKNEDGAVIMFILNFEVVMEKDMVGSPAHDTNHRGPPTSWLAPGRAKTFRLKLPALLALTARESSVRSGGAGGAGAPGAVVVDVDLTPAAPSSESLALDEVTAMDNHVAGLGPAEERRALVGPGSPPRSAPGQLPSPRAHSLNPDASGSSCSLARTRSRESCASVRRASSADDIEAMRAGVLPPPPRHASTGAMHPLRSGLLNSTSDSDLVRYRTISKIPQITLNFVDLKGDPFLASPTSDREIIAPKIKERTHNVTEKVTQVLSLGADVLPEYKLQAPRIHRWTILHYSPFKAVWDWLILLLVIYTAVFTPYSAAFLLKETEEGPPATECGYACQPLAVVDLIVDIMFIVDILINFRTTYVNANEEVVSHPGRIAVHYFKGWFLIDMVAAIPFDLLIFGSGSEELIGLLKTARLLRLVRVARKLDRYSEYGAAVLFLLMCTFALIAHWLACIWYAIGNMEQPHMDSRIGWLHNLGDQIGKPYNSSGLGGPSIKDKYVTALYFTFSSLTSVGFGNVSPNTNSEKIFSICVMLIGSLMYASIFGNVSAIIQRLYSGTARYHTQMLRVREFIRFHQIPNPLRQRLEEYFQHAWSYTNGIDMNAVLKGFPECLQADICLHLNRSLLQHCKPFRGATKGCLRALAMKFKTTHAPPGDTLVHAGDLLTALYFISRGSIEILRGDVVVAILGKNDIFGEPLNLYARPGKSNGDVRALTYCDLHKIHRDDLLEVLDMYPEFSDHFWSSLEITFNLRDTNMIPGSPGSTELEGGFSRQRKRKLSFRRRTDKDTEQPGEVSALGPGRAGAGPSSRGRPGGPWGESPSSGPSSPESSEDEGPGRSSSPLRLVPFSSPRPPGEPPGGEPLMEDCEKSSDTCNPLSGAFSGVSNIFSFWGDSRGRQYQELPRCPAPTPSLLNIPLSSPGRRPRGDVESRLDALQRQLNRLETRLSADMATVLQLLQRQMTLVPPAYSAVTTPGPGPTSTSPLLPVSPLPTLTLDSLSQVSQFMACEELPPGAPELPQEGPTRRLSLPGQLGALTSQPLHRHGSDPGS
Sequence of Sodium/potassium-transporting ATPase subunit alpha-4 (Rattus norvegicus) (Q64541 whole entry): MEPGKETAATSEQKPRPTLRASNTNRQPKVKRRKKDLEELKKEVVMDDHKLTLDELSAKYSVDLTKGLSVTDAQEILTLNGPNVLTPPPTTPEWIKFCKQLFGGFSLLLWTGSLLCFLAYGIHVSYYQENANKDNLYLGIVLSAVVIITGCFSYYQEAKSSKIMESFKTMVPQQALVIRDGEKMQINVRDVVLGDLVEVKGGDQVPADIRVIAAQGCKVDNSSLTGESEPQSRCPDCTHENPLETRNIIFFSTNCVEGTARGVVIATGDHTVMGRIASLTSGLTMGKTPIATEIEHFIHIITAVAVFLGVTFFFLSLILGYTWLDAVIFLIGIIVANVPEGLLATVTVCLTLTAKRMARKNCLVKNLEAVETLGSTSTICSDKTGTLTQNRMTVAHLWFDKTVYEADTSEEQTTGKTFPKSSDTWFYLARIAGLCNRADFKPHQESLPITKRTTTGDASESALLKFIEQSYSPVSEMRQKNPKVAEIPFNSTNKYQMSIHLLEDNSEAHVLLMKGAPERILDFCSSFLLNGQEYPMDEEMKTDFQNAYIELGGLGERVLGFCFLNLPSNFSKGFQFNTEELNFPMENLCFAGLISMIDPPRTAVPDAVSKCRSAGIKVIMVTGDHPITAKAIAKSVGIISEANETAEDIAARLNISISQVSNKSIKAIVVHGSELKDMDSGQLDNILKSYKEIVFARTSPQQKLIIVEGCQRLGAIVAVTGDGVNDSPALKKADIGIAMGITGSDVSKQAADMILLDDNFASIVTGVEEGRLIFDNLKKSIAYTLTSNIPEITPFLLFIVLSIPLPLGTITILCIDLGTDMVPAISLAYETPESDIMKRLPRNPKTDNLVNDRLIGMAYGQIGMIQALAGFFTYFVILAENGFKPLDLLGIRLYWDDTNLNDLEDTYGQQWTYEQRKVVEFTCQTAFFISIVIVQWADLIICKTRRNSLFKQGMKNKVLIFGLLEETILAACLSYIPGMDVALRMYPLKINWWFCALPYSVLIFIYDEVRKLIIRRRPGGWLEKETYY
Sequence of N+/K+ ATPase alpha-4/beta-1 (Q64541 whole entry, other chains not shown, canonical isoform): as the sequence (Q64541 whole entry) above

A word on the IC50: it is the concentration that inhibits the measured activity by half. As to `C[C@@H]1O[C@@H](O[C@H]2C[C@@H](O)[C@]3(CO)[C@H]4[C@H](O)C[C@]5(C)[C@@H](C6=CC(=O)OC6)CC[C@]5(O)[C@@H]4CC[C@]3(O)C2)[C@H](O)[C@H](O)[C@H]1O` [OUABAIN], the IC50 in data set [1] amounted to 5.8 µM.

Turning to `COCO[C@H]1C[C@H]2OC(C)(C)OC[C@]23[C@@H]2[C@@H](CC[C@]3(O)C1)[C@@]1(OCOC)CC[C@H](C(O)C(F)(F)F)[C@@]1(C)C[C@H]2OCOC` (mixture of isomers), the IC50 in [2] is 5.6 to 5.9 µM.

Turning to `COCO[C@@H]1[C@H]2OC(C)(C)O[C@H]2[C@H](O[C@H]2C[C@H]3OC(C)(C)OC[C@]34[C@@H]3[C@@H](CC[C@]4(O)C2)[C@@]2(O)CC[C@H](C(O)c4cn(Cc5ccc(F)cc5)nn4)[C@@]2(C)C[C@H]3OCOC)O[C@H]1C` (mixture of isomers), in data set [2], the IC50 is 0.012 to 0.07 µM.

Regarding `COCO[C@@H]1[C@H]2OC(C)(C)O[C@H]2[C@H](O[C@H]2C[C@H]3OC(C)(C)OC[C@]34[C@@H]3[C@@H](CC[C@]4(O)C2)[C@@]2(O)CC[C@H](CO)[C@@]2(C)C[C@H]3OCOC)O[C@H]1C`, the inhibition entry in data set [3], in [4], in [5], in data set [7], in data set [8] and in [10] was “Active” throughout. Besides, the inhibition result in [12] and in [14] was “Active” throughout. Further, the 50% inhibitory concentration (IC50) in [6], in data set [9] and in data set [13] was over 100 µM each time. For the same molecule, the “inhibition (INH)” value in [11] is reported as “Not Active”. The Activity result in the data set on MCF7 is given as “Non-Toxic”.

As to `COCO[C@@H]1[C@H]2OC(C)(C)O[C@H]2[C@H](O[C@H]2C[C@H]3OC(C)(C)OC[C@]34[C@@H]3[C@@H](CC[C@]4(O)C2)[C@@]2(O)CC[C@H](C=O)[C@@]2(C)C[C@H]3OCOC)O[C@H]1C`, the IC50 in data set [2] was 0.0049 to 0.0071 µM.

For `COc1ccc(-c2cn(C[C@H]3CC[C@]4(O)[C@@H]5CC[C@]6(O)C[C@@H](O)C[C@@H](O)[C@]6(CO)[C@H]5[C@H](O)C[C@]34C)nn2)cc1`, the IC50 in [2] was in the range of 15 to 39 µM.

On to `COCO[C@@H]1[C@H]2OC(C)(C)O[C@H]2[C@H](O[C@H]2C[C@H]3OC(C)(C)OC[C@]34[C@@H]3[C@@H](CC[C@]4(O)C2)[C@@]2(O)CC[C@H](C#N)[C@@]2(C)C[C@H]3OCOC)O[C@H]1C`, for which the IC50 in data set [2] was in the range of 0.033 to 0.062 µM.

`C[C@]12C[C@@H](O)[C@H]3[C@@H](CC[C@]4(O)C[C@@H](O)C[C@@H](O)[C@]34CO)[C@@]1(O)CC[C@@H]2c1cn(Cc2ccc(F)cc2)nn1`: the 50% inhibitory concentration (IC50) in data set [2] lay within 0.032 to 0.049 µM.

Turning to `COCO[C@H]1C[C@H]2OC(C)(C)OC[C@]23[C@@H]2[C@@H](CC[C@]3(O)C1)[C@@]1(OCOC)CC[C@H](C#N)[C@@]1(C)C[C@H]2OCOC`, the IC50 in data set [2] lay within 16 to 37 µM.

Turning to `C[C@@H]1O[C@@H](O[C@H]2C[C@@H](O)[C@]3(CO)[C@H]4[C@H](O)C[C@]5(C)[C@@H](C(O)c6cn(Cc7ccccc7)nn6)CC[C@]5(O)[C@@H]4CC[C@]3(O)C2)[C@H](O)[C@H](O)[C@H]1O` (mixture of isomers), the IC50 in data set [2] was in the range of 1.2 to 1.5 µM.

`C[C@]12C[C@@H](O)[C@H]3[C@@H](CC[C@]4(O)C[C@@H](O)C[C@@H](O)[C@]34CO)[C@@]1(O)CC[C@@H]2c1cn(Cc2ccc(Cl)cc2)nn1`: in [2], the IC50 lay in the range of 0.032 to 0.043 µM.

Consider `COCO[C@H]1C[C@H]2OC(C)(C)OC[C@]23[C@@H]2[C@@H](CC[C@]3(O)C1)[C@@]1(OCOC)CC[C@H](/C=N/O)[C@@]1(C)C[C@H]2OCOC`, for which the IC50 in data set [2] lay within 0.0014 to 0.0029 µM.

As to `C[C@@H]1O[C@@H](O[C@H]2C[C@@H](O)[C@]3(CO)[C@H]4[C@H](O)C[C@]5(C)[C@@H](C(O)c6cn(Cc7ccc(F)cc7)nn6)CC[C@]5(O)[C@@H]4CC[C@]3(O)C2)[C@H](O)[C@H](O)[C@H]1O` (mixture of isomers), the IC50 in [2] lay within 0.013 to 0.044 µM.

Take `COCO[C@H]1C[C@H]2OC(C)(C)OC[C@]23[C@@H]2[C@@H](CC[C@]3(O)C1)[C@@]1(OCOC)CC[C@H](CO)[C@@]1(C)C[C@H]2OCOC`: the inhibition result in data set [3], in [4], in [5], in [7], in data set [8] and in data set [10] was “Active” each time. Moreover, the inhibition result in [12] and in [14] was “Active” in each case. In addition, the IC50 is over 100 µM in data set [6], over 100 µM in data set [9] and 6.6 µM in [13]. In addition, the “inhibition (INH)” value in data set [11] was “Not Active”. Also, the Activity result with MCF7 is “Non-Toxic”.

Take `COCO[C@@H]1[C@H]2OC(C)(C)O[C@H]2[C@H](O[C@H]2C[C@H]3OC(C)(C)OC[C@]34[C@@H]3[C@@H](CC[C@]4(O)C2)[C@@]2(O)CC[C@H](C(O)CO)[C@@]2(C)C[C@H]3OCOC)O[C@H]1C` (mixture of isomers): in data set [2], the IC50 lay within 2.1 to 3.7 µM.

On to `COCO[C@H]1C[C@H]2OC(C)(C)OC[C@]23[C@@H]2[C@@H](CC[C@]3(O)C1)[C@@]1(OCOC)CC[C@H](c3cn(Cc4ccccc4)nn3)[C@@]1(C)C[C@H]2OCOC`, for which the half-maximal inhibitory concentration (IC50) in data set [2] lay in the range of 0.005 to 0.0069 µM.

As to `C[C@@H]1O[C@@H](O[C@H]2C[C@H]3OC(C)(C)OC[C@]34[C@H]3[C@H](O)C[C@]5(C)[C@@H](C6=CC(=O)OC6)CC[C@]5(O)[C@@H]3CC[C@]4(O)C2)[C@@H]2OC(C)(C)O[C@@H]2[C@H]1O`, the IC50 in data set [2] lay within 0.004 to 0.0043 µM.

Take `C#CC(O)[C@H]1CC[C@]2(OCOC)[C@@H]3CC[C@]4(O)C[C@@H](OCOC)C[C@H]5OC(C)(C)OC[C@]54[C@H]3[C@H](OCOC)C[C@]12C` (mixture of isomers): the IC50 in data set [2] fell in the range of 0.01 to 0.06 µM.

In the case of `COCO[C@H]1C[C@H]2OC(C)(C)OC[C@]23[C@@H]2[C@@H](CC[C@]3(O)C1)[C@@]1(OCOC)CC[C@H](C(=O)O)[C@@]1(C)C[C@H]2OCOC`, the IC50 in [2] fell in the range of 0.039 to 0.077 µM.

These data come from ChEMBL document CHEMBL4033781 (J Med Chem, 2018).
